Measured values as given in ChEMBL document CHEMBL1828498, “Identification and characterization of a novel integrin-linked kinase inhibitor” (J Med Chem, 2011).
pIC50: −log10 of the molar value. Calls of active or inactive are those of the source. The calls are words filed in the database; no cut-off is given here.

How the values were obtained:
MDA-MB-231 = assay: Antiproliferative activity against human MDA-MB-231 cells assessed as suppression of cell viability by MTT assay; assay type: functional, cell-based
How it was run: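 Cancer lines seeded 5000/well and nonmalignant PrEC/MEC 8000/well in 10% FBS, 24 h before treatment. Compound exposure 24 h in 5% FBS medium, 0.1% final DMSO. MTT (0.25 mg/mL) for 1 h at 37°C, dye solubilized in DMSO, absorbance read at 570 nm. Mean ± SD, n = 6.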

[1] = target: T1, Scaffold protein ILK (Homo sapiens) (UniProt Q13418); assay: Inhibition of ILK in human PC3 cells assessed as decrease in GSK3-beta phosphorylation by Western blot analysis; assay type: cell-based; details: PC-3
T1 sequence (whole entry): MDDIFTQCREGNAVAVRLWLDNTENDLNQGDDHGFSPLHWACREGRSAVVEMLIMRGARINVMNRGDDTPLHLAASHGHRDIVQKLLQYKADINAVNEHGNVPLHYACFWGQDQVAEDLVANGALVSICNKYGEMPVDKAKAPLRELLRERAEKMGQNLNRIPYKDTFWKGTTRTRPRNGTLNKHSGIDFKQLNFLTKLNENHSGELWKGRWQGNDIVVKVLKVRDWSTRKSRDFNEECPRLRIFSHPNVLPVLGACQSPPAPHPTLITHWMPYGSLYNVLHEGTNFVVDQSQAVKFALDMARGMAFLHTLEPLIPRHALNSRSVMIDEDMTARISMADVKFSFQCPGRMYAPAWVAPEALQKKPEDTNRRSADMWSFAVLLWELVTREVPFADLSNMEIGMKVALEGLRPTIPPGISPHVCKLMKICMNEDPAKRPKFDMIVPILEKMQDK
How it was run: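 PC-3 and MDA-MB-231 cells exposed 24 h in 5% FBS medium across a concentration series. Phospho-GSK3β (Ser9) and phospho-MLC (Thr18/Ser19) detected by immunoblot: SDS lysis, primary 1:1000 at 4°C for 2 h, HRP secondary, ECL. Representative of three experiments.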

[2] = target: Rapamycin-insensitive companion of mTOR (Homo sapiens) (UniProt Q6R327); assay: Inhibition of mTORC2 in human MDA-MB-231 cells assessed as SGK1 phosphorylation by Western blot analysis; assay type: cell-based
How it was run: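 Cells exposed 24 h in 5% FBS medium, final DMSO 0.1%; lysed in 1% SDS/10 mM EDTA/50 mM Tris pH 8.1, equal protein on SDS-PAGE, nitrocellulose, primary antibody 1:1000 at 4°C for 2 h, HRP secondary 1:5000, ECL detection; blots representative of three independent experiments.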

PC-3 [3] = assay: Reduction in YB-1 concentration in human PC3 cells after 24 hrs by Western blot analysis; assay type: functional, cell-based
How it was run: (§1)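 PC-3 versus stable PC-3/CA-ILK, or SKBR3 versus transient SKBR3/CA-ILK (electroporation, used 48 h after), treated 24 h in 5% FBS medium; immunoblotting with ECL; representative of three experiments.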

PC-3 [4] = assay: Reduction in HER2 mRNA expression in human PC3 cells after 24 hrs by RT-PCR analysis; assay type: functional, cell-based
How it was run: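 PC-3, PC-3/CA-ILK, SKBR3 and SKBR3/CA-ILK cells treated 24 h in 5% FBS medium; total RNA from 1 × 10^6 cells by Trizol, 1 μg reverse-transcribed, then PCR with gene-specific primers and β-actin reference.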

PC-3 [5] = assay: Reduction in EGFR concentration in human PC3 cells expressing constitutively active ILK after 24 hrs by Western blot analysis; assay type: functional, cell-based; how it was run: as §1
SK-BR-3 = assay: Reduction in YB-1 concentration in human SKBR3 cells after 24 hrs by Western blot analysis; assay type: functional, cell-based; how it was run: as §1
[6] = target: Tyrosine-protein kinase ABL1 (Homo sapiens) (UniProt P00519); assay: Inhibition of Abl kinase at 5 uM assessed as remaining activity
How it was run: (§2)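 Panel of 20 recombinant kinases, profiled by a commercial vendor.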

[7] = target: Proto-oncogene tyrosine-protein kinase Src (Homo sapiens) (UniProt P12931); assay: Inhibition of cSRC at 5 uM assessed as remaining activity
[8] = target: Epidermal growth factor receptor (Homo sapiens) (UniProt P00533); assay: Inhibition of EGFR at 5 uM assessed as remaining activity; how it was run: as §2
[9] = target: Serine/threonine-protein kinase mTOR (Homo sapiens) (UniProt P42345); assay: Inhibition of mTOR at 5 uM assessed as remaining activity
[10] = target: RAC-alpha serine/threonine-protein kinase (Homo sapiens) (UniProt P31749); assay: Inhibition of Akt at 5 uM assessed as remaining activity; how it was run: as §2
[11] = target: Ribosomal protein S6 kinase beta-1 (Homo sapiens) (UniProt P23443); assay: Inhibition of p70S6K in human PC3 cells assessed as decrease in phosphorylated p70S6K by Western blot analysis; assay type: cell-based; details: PC-3
How it was run: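 PC-3 cells (parental, or stable GFP-CA-ILK clones selected with G418 250 μg/mL and GFP sorting) exposed 24 h in 5% FBS medium; SDS lysis, immunoblot at 1:1000 primary, ECL; representative of three experiments.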

[12] = target: T1, Scaffold protein ILK (Homo sapiens); assay: Inhibition of ILK in human PC3 cells assessed as decrease in phosphorylated ERK1/2 concentration by Western blot analysis; assay type: cell-based; details: PC-3
How it was run: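 PC-3 cells exposed to graded concentrations for 24 h in 5% FBS medium. Immunoblotting for phospho-Tyr397-FAK, ERK1/2, p38 and JNK. Lysis in 1% SDS buffer, primary antibody 1:1000 at 4°C for 2 h, ECL. Three independent experiments.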

[13] = target: T1, Scaffold protein ILK (Homo sapiens); assay: Inhibition of ILK in human PC3 cells expressing constitutively active ILK assessed as decrease in phosphorylated p38 concentration by Western blot analysis; assay type: cell-based; details: PC-3
How it was run: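 Stable PC-3 clones expressing GFP-CA-ILK (G418 250 μg/mL selection, GFP sorting) treated 24 h in 5% FBS medium. Phospho-ERK1/2 and phospho-p38 detected by immunoblot with ECL. Representative of three experiments.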

PC-3 [14] = assay: Suppression of tumor growth in human PC3 cells xenografted in nude mouse at 25 mg/kg/day, po administered for 35 days relative to control; assay type: functional
How it was run: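 Male NCr athymic nude mice, s.c. 0.5 × 10^6 PC-3 cells in 50% Matrigel; established tumors randomized (n=6) to daily oral gavage in 0.5% methylcellulose/0.1% Tween 80 in water, 10 μL/g, 35 days; weekly caliper volume = width² × length × 0.52; mean ± SEM, ANOVA or t-test.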

Mus musculus [15] = assay: Decrease in phosphorylation of YB-1 in human PC3 cells xenografted nude mouse tumor lysate at 25 mg/kg, po administered for 35 days by Western blot analysis; assay type: functional, organism-based; set-up: dose 25 mg/kg; details: Neoplasm, PC-3
How it was run: (§3)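 Male NCr athymic nude mice, 5–7 weeks, with s.c. PC-3 xenografts (0.5 × 10^6 cells in 50% Matrigel), dosed by oral gavage once daily for 35 days. Vehicle 0.5% methylcellulose, 0.1% Tween 80 in water, 10 μL/g. Tumors snap-frozen at sacrifice; three tumors per group immunoblotted.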

Mus musculus [16] = assay: Decrease in phosphorylation of EGFR in human PC3 cells xenografted nude mouse tumor lysate at 25 mg/kg, po administered for 35 days by Western blot analysis; assay type: functional, organism-based; set-up: dose 25 mg/kg; details: Neoplasm, PC-3; how it was run: as §3
PC-3 [17] = assay: Induction of apoptosis in human PC3 cells assessed as late apoptotic cells at 2 uM by annexin V/PI staining (reference value: 9.8%); assay type: functional

Chain of RAC-alpha serine/threonine-protein kinase (Homo sapiens) (P31749 whole entry): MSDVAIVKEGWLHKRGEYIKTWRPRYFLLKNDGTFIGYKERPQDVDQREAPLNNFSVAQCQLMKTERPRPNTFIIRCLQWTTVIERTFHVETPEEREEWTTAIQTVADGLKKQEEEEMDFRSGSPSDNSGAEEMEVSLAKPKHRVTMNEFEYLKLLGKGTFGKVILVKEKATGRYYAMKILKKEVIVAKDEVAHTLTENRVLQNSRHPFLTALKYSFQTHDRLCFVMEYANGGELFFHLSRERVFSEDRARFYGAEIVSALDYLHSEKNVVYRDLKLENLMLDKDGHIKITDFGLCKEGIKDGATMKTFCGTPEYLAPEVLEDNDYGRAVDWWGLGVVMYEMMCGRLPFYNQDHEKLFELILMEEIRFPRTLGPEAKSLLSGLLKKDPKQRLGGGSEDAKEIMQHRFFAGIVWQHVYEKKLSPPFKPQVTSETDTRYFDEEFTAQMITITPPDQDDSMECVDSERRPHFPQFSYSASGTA
Chain of Tyrosine-protein kinase ABL1 (Homo sapiens) (P00519 whole entry): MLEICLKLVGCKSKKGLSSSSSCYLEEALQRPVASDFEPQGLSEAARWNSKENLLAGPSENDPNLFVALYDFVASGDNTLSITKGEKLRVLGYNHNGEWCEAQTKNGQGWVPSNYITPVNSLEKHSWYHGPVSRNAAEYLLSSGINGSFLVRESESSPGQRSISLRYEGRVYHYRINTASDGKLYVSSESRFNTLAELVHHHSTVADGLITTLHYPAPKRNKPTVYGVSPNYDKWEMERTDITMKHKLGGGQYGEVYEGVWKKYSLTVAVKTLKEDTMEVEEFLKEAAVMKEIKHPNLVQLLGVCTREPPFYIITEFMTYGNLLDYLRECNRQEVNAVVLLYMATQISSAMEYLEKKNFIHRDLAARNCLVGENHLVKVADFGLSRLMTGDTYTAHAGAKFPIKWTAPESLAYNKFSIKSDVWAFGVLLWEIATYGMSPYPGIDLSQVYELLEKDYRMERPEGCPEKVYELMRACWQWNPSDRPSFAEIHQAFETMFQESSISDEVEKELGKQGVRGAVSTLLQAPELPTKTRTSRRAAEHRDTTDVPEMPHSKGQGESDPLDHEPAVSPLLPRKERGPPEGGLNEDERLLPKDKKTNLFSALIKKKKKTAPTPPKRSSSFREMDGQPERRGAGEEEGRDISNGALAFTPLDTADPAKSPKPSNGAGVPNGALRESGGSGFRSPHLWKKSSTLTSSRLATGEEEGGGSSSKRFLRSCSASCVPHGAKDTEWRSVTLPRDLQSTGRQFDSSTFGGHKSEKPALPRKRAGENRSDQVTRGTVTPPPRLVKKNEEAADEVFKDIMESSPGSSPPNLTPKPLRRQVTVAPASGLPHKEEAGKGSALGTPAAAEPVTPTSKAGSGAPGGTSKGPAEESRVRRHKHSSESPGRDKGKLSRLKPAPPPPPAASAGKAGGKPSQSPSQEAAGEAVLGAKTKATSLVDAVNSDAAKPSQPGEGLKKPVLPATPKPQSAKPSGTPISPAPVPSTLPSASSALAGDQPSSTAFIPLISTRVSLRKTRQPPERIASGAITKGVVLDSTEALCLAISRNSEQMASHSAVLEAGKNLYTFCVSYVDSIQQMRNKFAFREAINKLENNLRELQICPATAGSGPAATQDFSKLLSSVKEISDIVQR
Chain of Epidermal growth factor receptor (Homo sapiens) (P00533 whole entry): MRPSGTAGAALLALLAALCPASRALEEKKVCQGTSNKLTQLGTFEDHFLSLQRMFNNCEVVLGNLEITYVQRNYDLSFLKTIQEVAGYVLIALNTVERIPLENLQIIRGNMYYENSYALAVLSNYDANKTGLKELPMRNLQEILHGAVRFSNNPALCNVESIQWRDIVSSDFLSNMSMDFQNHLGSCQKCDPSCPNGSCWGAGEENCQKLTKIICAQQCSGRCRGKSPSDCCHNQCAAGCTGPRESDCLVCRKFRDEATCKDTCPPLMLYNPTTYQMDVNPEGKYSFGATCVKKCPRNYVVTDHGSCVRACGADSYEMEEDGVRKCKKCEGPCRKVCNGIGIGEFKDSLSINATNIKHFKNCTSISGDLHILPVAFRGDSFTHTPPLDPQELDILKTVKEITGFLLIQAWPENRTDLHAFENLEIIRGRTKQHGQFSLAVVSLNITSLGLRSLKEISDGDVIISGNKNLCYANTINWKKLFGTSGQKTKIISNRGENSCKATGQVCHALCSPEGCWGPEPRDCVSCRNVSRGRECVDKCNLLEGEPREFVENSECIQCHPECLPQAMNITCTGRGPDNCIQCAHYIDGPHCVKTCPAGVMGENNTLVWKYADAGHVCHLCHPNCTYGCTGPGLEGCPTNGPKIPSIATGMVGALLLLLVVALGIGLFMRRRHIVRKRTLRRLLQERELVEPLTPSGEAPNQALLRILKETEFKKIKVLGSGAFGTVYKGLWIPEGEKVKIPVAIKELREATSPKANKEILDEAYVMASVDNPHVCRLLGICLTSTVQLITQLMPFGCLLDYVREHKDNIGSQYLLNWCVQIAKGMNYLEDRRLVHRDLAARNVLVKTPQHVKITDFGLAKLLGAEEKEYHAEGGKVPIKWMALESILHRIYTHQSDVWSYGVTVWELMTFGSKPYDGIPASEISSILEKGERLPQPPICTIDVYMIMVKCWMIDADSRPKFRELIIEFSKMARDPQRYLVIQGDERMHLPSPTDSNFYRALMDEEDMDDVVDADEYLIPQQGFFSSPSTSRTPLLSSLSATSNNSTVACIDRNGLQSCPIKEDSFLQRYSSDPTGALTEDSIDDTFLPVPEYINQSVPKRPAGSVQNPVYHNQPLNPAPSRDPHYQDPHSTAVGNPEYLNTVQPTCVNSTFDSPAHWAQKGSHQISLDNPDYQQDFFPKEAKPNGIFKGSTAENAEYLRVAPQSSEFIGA
Chain of Rapamycin-insensitive companion of mTOR (Homo sapiens) (Q6R327 whole entry): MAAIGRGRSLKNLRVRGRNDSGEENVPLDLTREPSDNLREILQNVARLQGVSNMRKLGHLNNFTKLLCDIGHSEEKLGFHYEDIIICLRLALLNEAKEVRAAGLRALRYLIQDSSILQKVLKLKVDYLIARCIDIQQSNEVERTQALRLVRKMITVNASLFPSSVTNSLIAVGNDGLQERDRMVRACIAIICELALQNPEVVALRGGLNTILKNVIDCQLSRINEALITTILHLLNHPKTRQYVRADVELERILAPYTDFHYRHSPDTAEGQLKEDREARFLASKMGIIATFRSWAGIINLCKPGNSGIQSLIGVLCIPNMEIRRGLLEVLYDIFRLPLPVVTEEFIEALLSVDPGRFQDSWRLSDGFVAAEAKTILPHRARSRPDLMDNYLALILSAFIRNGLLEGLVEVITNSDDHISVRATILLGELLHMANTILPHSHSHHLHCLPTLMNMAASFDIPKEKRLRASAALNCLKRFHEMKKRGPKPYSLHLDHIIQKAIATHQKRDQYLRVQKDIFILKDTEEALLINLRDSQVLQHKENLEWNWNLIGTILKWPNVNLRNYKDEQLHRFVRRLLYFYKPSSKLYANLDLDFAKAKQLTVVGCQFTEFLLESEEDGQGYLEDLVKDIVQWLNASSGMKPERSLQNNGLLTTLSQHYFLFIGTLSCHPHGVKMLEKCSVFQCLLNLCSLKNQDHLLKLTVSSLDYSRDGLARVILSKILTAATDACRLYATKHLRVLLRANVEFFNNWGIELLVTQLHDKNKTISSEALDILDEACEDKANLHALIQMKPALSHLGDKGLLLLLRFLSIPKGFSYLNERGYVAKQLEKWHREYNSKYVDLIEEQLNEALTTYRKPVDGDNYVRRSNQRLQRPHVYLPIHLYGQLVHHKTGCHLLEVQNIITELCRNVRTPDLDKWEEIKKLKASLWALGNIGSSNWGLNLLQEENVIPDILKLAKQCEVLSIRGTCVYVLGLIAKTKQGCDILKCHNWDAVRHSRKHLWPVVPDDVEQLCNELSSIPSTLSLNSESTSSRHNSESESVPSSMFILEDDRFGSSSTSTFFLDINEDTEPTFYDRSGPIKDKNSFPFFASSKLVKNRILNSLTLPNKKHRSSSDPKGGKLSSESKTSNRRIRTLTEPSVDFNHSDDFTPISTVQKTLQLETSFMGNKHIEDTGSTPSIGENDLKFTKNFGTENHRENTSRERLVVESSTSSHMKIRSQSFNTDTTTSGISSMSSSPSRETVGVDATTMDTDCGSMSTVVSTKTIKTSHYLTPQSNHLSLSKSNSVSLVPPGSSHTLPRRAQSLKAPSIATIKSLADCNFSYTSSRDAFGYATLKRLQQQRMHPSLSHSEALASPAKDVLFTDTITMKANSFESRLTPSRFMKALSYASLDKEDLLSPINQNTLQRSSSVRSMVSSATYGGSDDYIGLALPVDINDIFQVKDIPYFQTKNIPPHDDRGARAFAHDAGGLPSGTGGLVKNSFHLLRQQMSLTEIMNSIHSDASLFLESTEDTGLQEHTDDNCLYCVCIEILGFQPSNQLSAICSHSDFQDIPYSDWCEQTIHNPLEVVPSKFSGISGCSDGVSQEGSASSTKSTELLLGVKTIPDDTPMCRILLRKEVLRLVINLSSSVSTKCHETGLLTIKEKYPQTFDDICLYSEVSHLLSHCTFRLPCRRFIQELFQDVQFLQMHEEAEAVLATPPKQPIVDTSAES
Chain of Ribosomal protein S6 kinase beta-1 (Homo sapiens) (P23443 whole entry, looked up): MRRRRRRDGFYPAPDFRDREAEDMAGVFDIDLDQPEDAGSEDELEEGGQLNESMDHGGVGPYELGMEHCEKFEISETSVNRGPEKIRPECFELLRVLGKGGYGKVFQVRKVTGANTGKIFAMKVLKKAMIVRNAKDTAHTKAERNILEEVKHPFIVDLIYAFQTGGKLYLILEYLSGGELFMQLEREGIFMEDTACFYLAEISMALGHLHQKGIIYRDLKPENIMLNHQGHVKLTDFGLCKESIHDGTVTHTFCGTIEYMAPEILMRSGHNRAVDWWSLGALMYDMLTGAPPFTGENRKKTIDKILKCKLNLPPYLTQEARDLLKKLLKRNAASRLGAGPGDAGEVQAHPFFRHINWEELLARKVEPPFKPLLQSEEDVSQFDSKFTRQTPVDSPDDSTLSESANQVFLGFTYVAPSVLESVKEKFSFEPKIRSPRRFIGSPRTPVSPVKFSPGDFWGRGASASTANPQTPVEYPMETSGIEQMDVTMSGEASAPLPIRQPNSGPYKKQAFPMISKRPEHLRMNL

CNC(=O)CCc1cc(-c2ccc(-c3ccc(C(F)(F)F)cc3)cc2)n(-c2ccc(N3CCNCC3)cc2)n1
pIC50 (MDA-MB-231): 6.00 | inhibition [1]: Active | inhibition [2]: inactive | Activity (PC-3 [3]): Dose-dependent effect | Activity (PC-3 [4]): Dose-dependent effect | Activity (PC-3 [5]): inactive | Activity (SK-BR-3): Dose-dependent effect | Activity [6]: 73% | Activity [7]: 91% | Activity [8]: 103% | Activity [9]: 122% | Activity [10]: 88% | inhibition [11]: inactive | inhibition [12]: Dose-dependent effect | inhibition [13]: inactive | Activity (PC-3 [14]): 48% | Activity (Mus musculus [15]): Active | Activity (Mus musculus [16]): Active | Activity (PC-3 [17]): 11.6%
